Measurements: ChEMBL document CHEMBL3352752, “Towards the development of chromone-based MEK1/2 modulators” (Eur J Med Chem, 2014)
Calls of active or inactive are those of the source. No cut-off for these calls is given here.

Columns and labels:
[1] = target: Dual specificity mitogen-activated protein kinase kinase MEK1/2 (Rattus norvegicus, UniProt Q01986+P36506); assay: Inhibition of MEK1/2 in rat IEC6 cells assessed as reduction in ERK1/2 loop phosphorylation dosed 30 mins before to stimulation with 10% serum for 5 mins by immunoblotting method
How it was run: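 IEC-6 cells grown in DMEM/10% FBS, then made quiescent at 95% confluence in serum-free DMEM-Ham's F-12 (1:1) with 15 mM Hepes pH 7.4 and 0.1% BSA for 24 h. Compounds added in DMSO. Lysates immunoblotted for phospho-ERK1/2 (Thr202/Tyr204), with total ERK1/2 and HSC70 as loading controls. Bands quantified by densitometry. IC50 from triplicate determinations.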

[2] = Inhibition of constitutively activated GST-tagged human MEK1 S218D/[…] (MEK1DD) mutant assessed blocking of increase in bovine MBP kinase activity of recombinant His6-tagged ERK2 using [gamma32P]ATP by liquid scintillation counting method
How it was run: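 GST-MEK1DD (50 ng) preincubated 30 min at 30 °C with inhibitor or vehicle and 50 μM ATP plus 5 μCi [γ-32P]ATP, in 20 mM Hepes, 10 mM MgCl2, 1 mM DTT, pH 7.4. His6-ERK2 (300 ng, E. coli-expressed) added for 30 min, then MBP (0.2 mg/mL) for 10 min. Controls run without ERK2. Stopped with Laemmli buffer. IC50 from duplicate determinations.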

A549 = assay: Antiproliferative activity against human A549 cells after 5 days by WST1 assay; format: functional, cell-based; settings: A549, 120 h
How it was run: (§1)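 Cells seeded at 2×10^3 (HCT 116, HT-29) or 1.2×10^3 (A-375, A549) per well in DMEM with 10% FBS, 2 mM glutamine and antibiotics. Compounds added in DMSO, with medium changed daily for 5 days. WST-1 then added for 1 h. Absorbance read at 450 nm, reference 620 nm. Triplicate wells.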

[3] = Antiproliferative activity against human HCT116 cells after 5 days by WST1 assay; format: functional, cell-based; settings: HCT-116, 120 h; how it was run: as §1
HT-29 = assay: Antiproliferative activity against human HT-29 cells after 5 days by WST1 assay; format: functional, cell-based; settings: HT-29, 120 h; how it was run: as §1
A-375 = assay: Antiproliferative activity against human A375 cells after 5 days by WST1 assay; format: functional, cell-based; settings: A-375, 120 h; how it was run: as §1
Homo sapiens = species on record: Homo sapiens; assay: Potency index, ratio of IC50 for PD98059 to IC50 for test compound against constitutively activated GST-tagged human MEK1 S218D/[…] (MEK1DD) mutant
[4] = target: Dual specificity mitogen-activated protein kinase kinase 1 (Homo sapiens) (UniProt Q02750); assay: Inhibition of MEK1 (unknown origin) at 1 uM
Chain of Dual specificity mitogen-activated protein kinase kinase 1 (Homo sapiens) (Q02750 whole entry): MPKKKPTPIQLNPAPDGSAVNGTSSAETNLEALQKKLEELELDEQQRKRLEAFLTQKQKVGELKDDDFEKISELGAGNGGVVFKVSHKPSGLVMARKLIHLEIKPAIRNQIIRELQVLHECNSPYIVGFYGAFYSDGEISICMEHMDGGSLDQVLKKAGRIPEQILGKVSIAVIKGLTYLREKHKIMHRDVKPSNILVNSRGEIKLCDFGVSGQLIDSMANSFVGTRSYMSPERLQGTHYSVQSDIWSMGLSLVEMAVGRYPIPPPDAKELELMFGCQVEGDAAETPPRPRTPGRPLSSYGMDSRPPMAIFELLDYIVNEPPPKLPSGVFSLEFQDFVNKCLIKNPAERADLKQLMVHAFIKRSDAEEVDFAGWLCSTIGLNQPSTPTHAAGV

Structure (SMILES) | IC50 [1] [µM] | IC50 [2] [µM] | also measured
COc1cccc(-c2cc(=O)c3cc(Cl)cc(NC4CCOCC4)c3o2)c1N | > 100 | 1.1 | –
CCCCNc1cc(Cl)cc2c(=O)cc(-c3cccc(OC)c3N)oc12 | > 100 | 1.9 | –
COc1cccc(-c2cc(=O)c3cc(Cl)cc(NCCCN(C)C)c3o2)c1N | > 100 | 6.8 | –
COc1cccc(-c2cc(=O)c3cccc(NCCCO)c3o2)c1N | 0.097 | – | –
COc1cccc(-c2cc(=O)c3cccc(NCC[C@H](O)CO)c3o2)c1N | 0.073 | – | –
COc1cccc(-c2cc(=O)c3cc(Cl)cc(NCC[C@H](O)CO)c3o2)c1N | 3.1 | 0.22 | IC50 (A549): 17.4 µM; IC50 [3]: 13 µM; IC50 (HT-29): 3.7 µM; IC50 (A-375): 10.5 µM
COc1cccc(-c2cc(=O)c3cc(Cl)ccc3o2)c1N | > 100 | 6.4 | –
COc1cccc(-c2cc(=O)c3cc(Cl)cc(NCCCO)c3o2)c1N | 1.6 | 0.03 | IC50 (A549): 12 µM; Ratio IC50 (Homo sapiens): < 100; IC50 [3]: 10.3 µM; IC50 (HT-29): 1.6 µM; IC50 (A-375): 5.9 µM; inhibition [4]: Active
COc1cccc(-c2cc(=O)c3cc(Cl)cc(NC(C)C)c3o2)c1N | > 100 | 2.7 | –
COc1cccc(-c2cc(=O)c3cc(Cl)cc(CCCN)c3o2)c1N | – | 4.4 | –
COc1cccc(-c2cc(=O)c3cc(Cl)cc(NCCCN)c3o2)c1N | > 100 | 10.3 | –
COc1cccc(-c2cc(=O)c3ccccc3o2)c1N | 4.2 | 2 | IC50 (HT-29): 4 µM
CCOc1cccc(-c2cc(=O)c3ccccc3o2)c1N | 1 | 1.9 | –
COCCCNc1cc(Cl)cc2c(=O)cc(-c3cccc(OC)c3N)oc12 | > 100 | 9.1 | –
COc1cccc(-c2cc(=O)c3cc(Cl)cc(NCc4ccccc4)c3o2)c1N | > 100 | 1.4 | –
